Measured values collected from several papers.
Protocols differ between the studies behind these lines.
Target: Protein kinase C theta type (PRKCQ, Homo sapiens, UniProt Q04759)

CCN(CC)CCNC(=O)c1c(C)[nH]c(/C=C2\C(=O)Nc3ccc(F)cc32)c1C
inhibition (enzyme activity; inhibitor; 10 µM): 11%

COc1cc(Cl)c(C(=O)N[C@@H](CN[C@H]2CC[C@@H](N)CC2)Cc2ccc(C#N)cc2)cc1-c1ccc(CN[C@H](C)c2ccc(C)cc2)o1
remaining activity (enzyme activity; inhibitor; 1 µM): 106%

Cc1ccc(NC(=O)c2ccc(C)c(C(F)(F)F)c2)cc1C#Cc1nn(C2CCC(O)CC2)c2ncnc(N)c12 (stereo not shown)
remaining signal (cell-free assay; 10 µM): 103%

O=C(NCCCC1CCCCC1)c1ccc(CNC(=O)c2cnn(-c3ccccc3)c2C(F)(F)F)cc1
remaining binding (cell-free assay; competition with immobilised ligand; 0.1 µM): 100%

CC/C(=N\NC(=O)NCc1cccc(O)c1)c1ccc(O)c(C)c1O
inhibition (enzyme activity; inhibitor; 0.1 µM): 12.2%

Cc1c[nH]c2nccc(Oc3c(F)cc(Nc4cc(Cl)nc(N)n4)cc3F)c12
remaining binding (cell-free assay; competition with immobilised ligand; 0.1 µM): 66%

O=C1NC(=O)c2cc(Nc3ccc(F)cc3)c(Nc3ccc(F)cc3)cc21
remaining signal (cell-free assay; 0.5 µM): 98.7%

CCCOc1ccc([C@@H]2[C@@H](C(=O)O)[C@H](c3ccc4c(c3)OCO4)CN2CC(=O)Nc2c(CC)cccc2CC)cc1
remaining binding (cell-free assay; competition with immobilised ligand; 1 µM): 100%

Cc1sc(C(=O)NC2COC2)cc1-n1cc(NC(=O)Nc2c(F)cccc2Cl)cn1
remaining activity (enzyme activity; inhibitor; 10 µM): 96.9%

Cc1ccc(C(=O)Nc2ccc(CN3CCN(C)CC3)c(C(F)(F)F)c2)cc1C#Cc1cnc2cccnn12
remaining activity (enzyme activity; 23.5 nM): 96%

C[C@@H]1CCN(C(=O)CC#N)C[C@@H]1N(C)c1ncnc2[nH]ccc12
remaining signal (cell-free assay; 0.5 µM): 89%

CN(C)C1CCN(CC#Cc2nn(C3CCCC3)c3nc(NCc4ccccc4)ncc23)C1 (stereo not shown)
inhibition (enzyme activity; inhibitor; FRET; 0.1 µM): -1%

CS(=O)(=O)c1cc(C2(NC(=O)c3cncc4c3cnn4-c3ccc(F)cc3)CC2)ccn1
remaining binding (cell-free assay; competition with immobilised ligand; 1 µM): 99%

CC(C)(O)[C@H]1CC[C@H](Nc2ccc3ncc(-c4cccc(C(F)(F)F)c4)n3n2)CC1
remaining activity (enzyme activity; inhibitor; 1 µM): 86.1%

CO[C@@H](C)c1c(Nc2ccc([C@@H](N(C)C(=O)C3CCS(=O)(=O)CC3)C(F)(F)F)cc2)cnc2cc(Cl)nn12
remaining binding (cell-free assay; competition with immobilised ligand; 1 µM): 98%

COc1cc2ncnc(Nc3ccc(Oc4ccccc4)c(C)c3C)c2cc1OC
inhibition (enzyme activity; inhibitor; 1 µM): 8%

Cn1cnc(Br)c1C1=CN(c2ncnc3[nH]cnc23)CCS1
inhibition (enzyme activity; inhibitor; radiometric; 50 nM): 64.1%

CS(=O)(=O)CCNCc1ccc(-c2ccc3ncnc(Nc4ccc(OCc5cccc(F)c5)c(Cl)c4)c3c2)o1
remaining signal (cell-free assay; 0.5 µM): 72.4%

CCC(=O)N[C@@H]1CC[C@H](C(=O)N(C)c2ccc(-c3nc4ccccc4o3)cc2)C1
remaining binding (cell-free assay; competition with immobilised ligand; 1 µM): 76%

Cc1ccc(C(=O)NCc2ccsc2)cc1C#Cc1cn(C(C)C)c2ncnc(N)c12
activity vs control (enzyme activity; inhibitor; 1 µM): 105%

CNCc1ccc(-c2cc(-c3nc(-c4ccc(S(=O)(=O)C(C)C)cc4)cnc3N)on2)cc1
inhibition (enzyme activity; inhibitor; 0.4 µM): 0%

CN1CC(Oc2cnc(C#N)cc2-c2ccn3nc(NC(=O)C4CC4)cc3c2)C1
inhibition (enzyme activity; inhibitor; 1 µM): -2%
